Reference: ChEMBL document CHEMBL4765327, “Design and synthesis of thiourea-based derivatives as Mycobacterium tuberculosis growth and enoyl acyl carrier protein reductase (InhA) inhibitors” (Eur J Med Chem, 2020)

Legend:
[1] = system: Mycobacterium tuberculosis; test: Antimycobacterial activity against Mycobacterium tuberculosis H37Rv assessed as inhibition of microbial growth incubated for 1 week by alamar blue based assay; format: functional; conditions: 168 h, time 1 weeks
Method in brief: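 M. tuberculosis H37Rv by Microplate Alamar Blue Assay; MIC reported in μg/mL, with isoniazid, rifampicin and ethambutol run as standard drugs.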

[2] = Cytotoxicity against mouse RAW264.7 cells assessed as reduction in cell viability at 50 ug/ml incubated for 72 to 96 hrs by MTT assay; format: cell-based; conditions: at 50 µg/mL, time 72-96 hrs, read-out: INH
[3] = target: T1, Enoyl-[acyl-carrier-protein] reductase [NADH] (Mycobacterium tuberculosis, UniProt P9WGR1); test: Inhibition of recombinant Mycobacterium tuberculosis His6-tagged InHA expressed in Escherichia coli BL21 using trans-2-dodecenoyl-Coenzyme A as substrate
T1 sequence (P9WGR1 whole entry): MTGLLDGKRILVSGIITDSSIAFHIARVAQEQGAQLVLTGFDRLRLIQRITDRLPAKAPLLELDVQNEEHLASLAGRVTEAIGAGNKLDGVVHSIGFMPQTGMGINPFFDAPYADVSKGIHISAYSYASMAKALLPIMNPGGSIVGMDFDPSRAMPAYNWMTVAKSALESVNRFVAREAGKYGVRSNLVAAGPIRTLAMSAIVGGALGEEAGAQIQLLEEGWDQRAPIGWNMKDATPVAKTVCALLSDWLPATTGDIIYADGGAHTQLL
Method in brief: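 M. tuberculosis InhA screened at 50 μM, and compounds above 70% inhibition also at 5 μM; triclosan positive control; triplicate assays; IC50 from 4-parameter curve fit using at least seven points.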

[4] = system: Mycobacterium tuberculosis; test: Antimycobacterial activity against Mycobacterium tuberculosis H37Rv infected in mouse primary macrophage cells assessed as reduction in colony forming unit at 10 uM incubated for 48 hrs followed by macrophage lysis and measured after 3 weeks by alamar blue based serial dilution method; format: functional; conditions: time 23 day
Method in brief: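 Macrophages infected with M. tuberculosis, then exposed to compounds at 10 μM final for two days; bacteria suspended in 7H9 broth, serially diluted, plates incubated at 37 °C and growth read after three weeks.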

[5] = system: Mycobacterium tuberculosis; test: Antimycobacterial activity against Mycobacterium tuberculosis H37Rv assessed as reduction in colony forming unit at 1 to 10 ug/ml incubated for 7 days in nutrient starvation medium by alamar blue based serial dilution method; format: functional; conditions: dose 1-10 µg/ml; time 7 day
Method in brief: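 Culture starved in PBS at 37 °C for six weeks, then exposed to compounds, isoniazid or rifampicin at 10 μg/ml for seven days; persisters counted by MPN assay.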

Row | Compound | MIC [1] [µM] | cytotoxicity at 50 ug/ml [2] [%] | IC50 [3] [µM] | fold change (FC) [4] | fold change (FC) [5]
1 | Cc1cccnc1NC(=S)Nc1ccccc1 | > 103 | – | – | – | –
2 | Cc1cccnc1NC(=S)Nc1ccc(F)cc1 | 47.9 | – | – | – | –
3 | Cc1cccnc1NC(=S)Nc1cc(C(F)(F)F)cc(C(F)(F)F)c1 | > 66 | – | – | – | –
4 | Cc1cccnc1NC(=S)Nc1ccc2ccccc2c1 | > 85.3 | – | – | – | –
5 | O=C(NCc1ccccc1Cl)Nc1ccccc1 | > 95.8 | – | – | – | –
6 | S=C(NCc1ccccc1Cl)Nc1ccccc1 | > 90.2 | – | – | – | –
7 | Cc1cccnc1NC(=S)Nc1ccccc1C(F)(F)F | > 80.4 | – | – | – | –
8 | Cc1cccnc1NC(=S)Nc1ccc(Br)cc1 | 2.42 | 30.8 | – | – | –
9 | S=C(NCc1ccccc1Br)Nc1ccccc1 | > 77.9 | – | – | – | –
10 | O=C(NCc1ccccc1Br)Nc1ccccc1 | > 82 | – | – | – | –
11 | O=[N+]([O-])c1ccc(NC(=S)NCc2ccccc2Br)cc1 | 4.26 | 24.9 | 15.6 | – | –
12 | Cc1ccc(NC(=S)Nc2ncccc2C)cc1 | 97.3 | – | – | – | –
13 | Cc1cccnc1NC(=S)Nc1ccc(Cl)cc1Cl | 2.5 | 34 | – | 1.4 | 2.3
14 | COc1ccc(NC(=S)Nc2ncccc2C)cc1 | 45.8 | – | – | – | –
15 | Cc1cccnc1NC(=S)Nc1ccc(I)cc1 | 2.11 | 31.2 | – | – | 2
16 | O=[N+]([O-])c1ccc(NC(=S)NCc2ccccc2Cl)cc1 | 2.42 | 29.9 | 17.7 | 1.8 | 2.6
17 | CC[C@@H](CO)NCCN[C@@H](CC)CO [ETHAMBUTOL] | 7.6 | – | – | – | –
18 | NNC(=O)c1ccncc1 [ISONIAZID] | 0.36 | – | – | 2.5 | 1.4
19 | CO[C@H]1/C=C/O[C@@]2(C)Oc3c(C)c(O)c4c(O)c(c(/C=N/N5CCN(C)CC5)c(O)c4c3C2=O)NC(=O)/C(C)=C\C=C\[C@H](C)[C@H](O)[C@@H](C)[C@@H](O)[C@@H](C)[C@H](OC(C)=O)[C@@H]1C [RIFAMPIN] | 0.12 | – | – | – | 1.6
